We go through one substance from article PMC4120251 (Journal of Alzheimer's disease : JAD, 2013).

The subject of data set [1] is U251 astrocytes. In words: Secretion of ApoE, human ApoE ELISA of media. The data set is classed as cell-based. As to conditions: no ox-PAPC or oAβ42, ApoE in media by ELISA, n = 6.
The nature of data set [2]: Plasma total cholesterol in APP/PS1ΔE9 mice. Particulars: peptide group before treatment, mean ± SEM, n = 8. The data set is classed as in vivo, mouse. The essentials: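 Plasma total cholesterol was determined colorimetrically with Infinity cholesterol reagent at baseline and after 6 weeks of treatment. Mice were 4-month-old male transgenics.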
Data set [3] is described as follows: Tissue bioavailability: 14C-labeled peptide in brain. The data set is classed as in vivo, mouse. Particulars: 14C-labeled peptide via tail vein, brain at 6 h.
The conditions of data set [4]: in vivo; cited from earlier work.
In data set [5] the test system is TNF-α. In words: TNF-α ELISA in TBS soluble brain homogenate. Type of data set: in vivo. As to conditions: APP/PS1ΔE9 mice, 50 μg/mouse RO 3 times a week for 6 weeks, p < 0.05. The essentials:
(§1)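 Saline-perfused cortex and hippocampus were homogenized in 15 volumes of ice-cold TBS (pH 7.4) with protease inhibitors. Homogenate was spun at 20,000g for 20 min at 4°C, and the supernatant (TBS-soluble fraction) was assayed with a commercial sandwich ELISA following the kit protocol. Values were normalized to total protein (BCA). Mice were 4-month-old males; controls received an equal volume of saline.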
For orientation: An ELISA detects its analyte on a solid surface through an enzyme-linked reagent.

Data set [6] deals with Iba-1 activated microglia. Description: Activated microglia by Iba-1 immunostaining. As to conditions: APP/PS1ΔE9 mice, 50 μg/mouse RO 3 times a week for 6 weeks, n = 8. The data set is classed as in vivo. The essentials: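 Right hemisphere fixed in buffered formaldehyde after saline perfusion under ketamine/xylazine. Free-floating 30 μm sections were stained with rabbit polyclonal anti-Iba-1 (1:250) and a Vectastain rabbit IgG kit. Four coronal sections per brain were imaged and converted to grayscale. Iba-1-positive area was measured over cortex and hippocampus and expressed as burden (% stained surface of total area). Mice were 4-month-old males.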

Data set [7] is classed as in vivo, mouse. Particulars: ApoE null mice.
The test system of data set [8] is IL-6. Description: IL-6 ELISA in TBS soluble brain homogenate. Type of data set: in vivo. As to conditions: APP/PS1ΔE9 mice, 50 μg/mouse RO 3 times a week for 6 weeks, p < 0.05. A digest of the protocol: as §1
The test system of data set [9] is U251 astrocytes. In words: Cell viability, MTT assay. The data set is classed as cell-based, human. Particulars: U251 cells, 0 to 10 μg/ml, 24 h, n = 4. A digest of the protocol:
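U251-MG astroglioma cells were grown in DMEM/Ham's F-12 with 10 mM HEPES, 2 mM L-glutamine, penicillin/streptomycin and 10% FBS. Cells were exposed to test compound for 24 h, and viability was read by MTT reduction using a TOX-1 kit.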
A general note: Tetrazolium assays rely on reduction of a dye to a coloured formazan, in cell work by metabolically active cells.

Where two headings read alike, the source gives them in different places.

As for “Ac-LRKLRKRLLRDWLKAFYDKVAEKLKEAF-NH2 [Ac-hE18A-NH2]”, in data set [1], the “enhancement of ApoE secretion by peptide by itself” value is “about 25%”. In [2], the “plasma cholesterol at baseline” value turned out to be 165.3 ± 10.3 mg/dL. For the same substance, the “peptide crossing BBB, fraction of the injected dose” value in [3] is 0.13 % of the injected dose. In addition, in [4], the “half-life in plasma, rapid phase” value was 1.6 min. Further, the “half-life in plasma, slow phase” value in data set [4] is 96.6 min. In addition, the “TNF-α level in TBS soluble fraction of brain homogenate versus control” value in [5] is given as “decreased significantly”. Besides, the “reduction in the amount of activated microglia (Iba-1 staining)” value in [6] turned out to be 13%. For the same substance, in [6] (p < 0.05), the “number of Iba-1 immunopositive activated microglia versus saline” value is “significantly reduced”. Also, the “change in plasma cholesterol levels compared to baseline” value in data set [7] (retro-orbital (RO), 5 min) was 52 ± 3%; in [7] (retro-orbital (RO), 5 h) it was 17.2 ± 2%; in data set [7] (tail vein, 5 min), 52 ± 4%; in data set [7] (tail vein, 5 h) it was 14 ± 1%. In addition, the “IL-6 level in TBS soluble fraction of brain homogenate versus control” value in [8] was “decreased significantly”. Moreover, the “toxicity (cell viability) compared to control” value in [9] is “no toxicity”.
